Test system: MS2 coat protein
Assay: apparent Kd, MS2 coat protein; higher = weaker binding; RNA-MaP array; tryptophan 2.4 mM where present
In short: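 Binding was read on Illumina sequencing-chip clusters where stalled E. coli RNA polymerase had transcribed each design. A titration of SNAP-549-labelled MS2 coat protein began at 0.7 or 1.5 nM and doubled to 3 µM, once without ligand and once with constant ligand, in 100 mM Tris-HCl pH 7.5, 80 mM KCl, 4 mM MgCl2, BSA, DTT, yeast tRNA and Tween-20. The apparent Kd is the median of filtered per-cluster binding-curve fits, based on green signal normalised to red-channel RNA signal and control-cluster median Fmax.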

[1] = designed as: OFF switch for tryptophan, no ligand
[2] = ligand present: tryptophan, designed as: OFF switch for tryptophan
[3] = designed as: ON switch for tryptophan, no ligand
[4] = ligand present: tryptophan, designed as: ON switch for tryptophan

AGUUUAGACACGGCCGCCACUCGUGACAGAUUUCGCAGUGGUCAACAUGAGGAUCACCCAUGUCUGAGGACCGGGUGUUGAGUUU
apparent Kd [1]: 44.1 nM
apparent Kd [2]: 259 nM

AGCACUGUGACGGCCGCCACUACAUAUAGGGUGGUCAGGCCCAUAAUACAUGAGGAUCACCCAUGUAGGACCGGGUCUCAGUGCA
apparent Kd [1]: 16.8 nM
apparent Kd [2]: 12.1 nM

AUGACUAACAAAGAAGAUAAAAUGGGUGAACGAGGACCGGUACGGCCGCCACUCGGACAUGAGGAUCACCCAUGUCCAUGUGCAA
apparent Kd [1]: 22.3 nM
apparent Kd [2]: 28.7 nM

GGUUACUCUACGGCCGCCACUGAUUAAUUAUAAUCCUGUACAUAAACAUGAGGAUCACCCAUGUACAGGACCGGGUAGUGUAACC
apparent Kd [3]: 34.7 nM
apparent Kd [4]: 29.1 nM

GCAACGCUGUCGGCCGCCACUUUUACAUUGGCCGUGCUGUCUCUACAUGAGGAUCACCCAUGUGGAAGGACCGGGACAGCACACU
apparent Kd [1]: 29 nM
apparent Kd [2]: 64 nM

AGUCUGGACUCGGCCGCCACUCGUGAUGCUUUGGCACAUGAGGAUCACCCAUGUGGUCGGCCUUAGAGGACCGGGAGUACCAGUC
apparent Kd [3]: 56.1 nM
apparent Kd [4]: 13.7 nM

UUAUAAGUACCGGUCCUCAGAUCCUCAUGACGAGGACCGGUACGGCCGCCACUCGAAACAUGAGGAUCACCCAUGUAAUAAUAUC
apparent Kd [1]: 23.8 nM
apparent Kd [2]: 24.7 nM

CUAUGCAGGUCGGCCGCCACUACACACAUGAGGAUCACCCAUGUAGUUACUGGGUGAAGUGGCAGUAGGACCGGGACCUGCAUAU
apparent Kd [3]: 257 nM
apparent Kd [4]: 360 nM

AACGGUCGUACCGGAAUGAUCCUCAUGUAACGAGGACCGGUACGGCCGCCACUCGAUAACAUGAGGAUCACCCAUGUAAUAAUAA
apparent Kd [1]: 12.9 nM
apparent Kd [2]: 11 nM

AUACAUGAGGAUCACCCAUGUGAUGGCCGGCGAGGACCGGUACGGCCGCCACUCGUGAUCCGUCCUGAGAGCAAAGCCCUCAACA
apparent Kd [3]: 82.1 nM
apparent Kd [4]: 102 nM

ACCUGCGUUUGAUAAAAUCAGACGCAGGUUCGAGGACCGGUACGGCCGCCACUCGGACAUGAGGAUCACCCAUGUUUGACAUGGG
apparent Kd [1]: 109 nM
apparent Kd [2]: 256 nM

AAUAAACAUGAGGAUCACCCAUGUAGGGUGCGAGGACCGGUACGGCCGCCACUCGGGUGAAAACAUGAGGAUCACCCAUGUUAAA
apparent Kd [1]: 198 nM
apparent Kd [2]: 420 nM

AUAUAUACAUGAGGAUCACCCAUGUUAUUUCGAGGACCGGUACGGCCGCCACUCGAUAGAGUAGAAGUAAAUUUUGUUACAUGUA
apparent Kd [3]: 11.1 nM
apparent Kd [4]: 11.4 nM

AUAACAUGAGGAUCACCCAUGUAUUGGUAACGAGGACCGGUACGGCCGCCACUCGAAUUUUGGUGGUAUAAUAUAUAUAUGAUUA
apparent Kd [3]: 21 nM
apparent Kd [4]: 20.6 nM

AAUUAUCAGUCGGCCGCCACUGACACAUGAGGAUCACCCAUGUAACUUGGGUUAAAUUUACUGAACAGGACCGGGACAAAGGCUA
apparent Kd [1]: 179 nM
apparent Kd [2]: 236 nM

UCGUUUGAGGCGGCCGCCACUGGUCUCAUGGUCAACAUGAGGAUCACCCAUGUAUCUUUGCUAAGCAGGACCGGGCCUCGAGCGA
apparent Kd [1]: 66.7 nM
apparent Kd [2]: 36.8 nM

GGAUUAGAGGCGGCCGCCACUGGAACAUGAGGAUCACCCAUGUAGUGCAUGUAAUUAACCUCGAUCAGGACCGGGCCGAUAGUCA
apparent Kd [1]: 59.9 nM
apparent Kd [2]: 103 nM

UGUGGGCGCACGGCCGCCACUGUCUUCAUCUGUUUGUCUACAUGAGGAUCACCCAUGUUGGUUUACAGGACCGGGUGCAUCUAUG
apparent Kd [3]: 45.2 nM
apparent Kd [4]: 30.1 nM

AUUCAUGGAAACAUGAGAUAUCCUACCGGUCGAGGACCGGUACGGCCGCCACUCGGUUGGUGGCACAUGAGGAUCACCCAUGUUA
apparent Kd [3]: 291 nM
apparent Kd [4]: 265 nM

AUGCAUAGCACGGCCGCCACUCAAAUUAAACAUGAGGAUCACCCAUGUAACAUGGAUAAAAUAAAGAGGACCGGGUGAAAUGCAA
apparent Kd [3]: 28.3 nM
apparent Kd [4]: 18.9 nM

CCUAUGCAGUCGGCCGCCACUGAACAUGAGGAUCACCCAUGUUAUUAUAAAUAUGGUCCUAAAAUCAGGACCGGGACUGUAUAGG
apparent Kd [1]: 68 nM
apparent Kd [2]: 228 nM

UCAUAAGUACCGGUCCUCAGAUCCUCAUGACGAGGACCGGUACGGCCGCCACUCGAAACAUGAGGAUCACCCAUGUAAUAAUACU
apparent Kd [1]: 24.1 nM
apparent Kd [2]: 23.6 nM

AUAACAUGAGGAUCACCCAUGUAUUGGUUACGAGGACCGGUACGGCCGCCACUCGUAUUUUGGUGGUAUUUUGUAUAUAUGAUAA
apparent Kd [3]: 26.8 nM
apparent Kd [4]: 26.3 nM

Source: the EternaBench riboswitch data
